Measured values as given in PMC3136873 (Archives of biochemistry and biophysics, 2011).
One block for each molecule: values may come before it.

Tests used:
ALAS/AONS = assay: continuous coupled spectrophotometric assay; assay type: biochemical, Mus musculus; Escherichia coli; details: read-out: KmSCoA; ALAS site; co-substrate glycine; 30 °C
Method in brief: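 ALAS/AONS chimera was expressed in E. coli DH5α and purified by 20–40% ammonium sulfate fractionation, Ultrogel ACA-44 gel filtration and Q-Sepharose (100–150 mM KCl gradient). Its concentration was taken on a 96 kD subunit basis. ALAS-site activity was read continuously by spectrophotometry at 30 °C, varying one substrate with the other held constant. Km came from Michaelis-Menten nonlinear regression.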

[1] = target: T1, ALAS/ALAS (single chain dimeric ALAS) (Mus musculus, UniProt P08680); assay: dissociation constant for ALA binding
T1 sequence (P08680 50-587): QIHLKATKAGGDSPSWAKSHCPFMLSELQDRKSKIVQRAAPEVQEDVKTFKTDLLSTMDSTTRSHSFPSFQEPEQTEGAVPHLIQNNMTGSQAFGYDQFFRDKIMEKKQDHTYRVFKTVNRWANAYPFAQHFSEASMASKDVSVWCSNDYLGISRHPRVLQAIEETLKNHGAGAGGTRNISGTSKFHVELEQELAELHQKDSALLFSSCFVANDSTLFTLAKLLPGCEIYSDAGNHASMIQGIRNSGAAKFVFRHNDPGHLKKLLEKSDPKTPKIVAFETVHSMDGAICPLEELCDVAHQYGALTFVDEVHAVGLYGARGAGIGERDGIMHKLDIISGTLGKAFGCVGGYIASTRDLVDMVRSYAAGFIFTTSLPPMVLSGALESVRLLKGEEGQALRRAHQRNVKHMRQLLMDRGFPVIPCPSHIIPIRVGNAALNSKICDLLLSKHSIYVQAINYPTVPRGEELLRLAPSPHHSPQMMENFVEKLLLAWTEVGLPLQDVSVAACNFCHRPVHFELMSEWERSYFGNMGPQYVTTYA

SEC = target: the molecule itself; assay: SEC

Km (ALAS/AONS): 1.5 ± 0.2 µM
Molecule: CC(C)(COP(=O)(O)OP(=O)(O)OC[C@H]1O[C@@H](n2cnc3c(N)ncnc32)[C@H](O)[C@@H]1OP(=O)(O)O)[C@@H](O)C(=O)NCCC(=O)NCCSC(=O)CCC(=O)O [SCoA, succinyl-CoA]

Kd [1]: 1460 ± 10 nM
Molecule: NCC(=O)CCC(=O)O [ALA, 5-aminolevulinate]

B1: ALAS/AONS chimera (single-chain chimera of murine erythroid 5-aminolevulinate synthase and E. coli 8-amino-7-oxononanoate synthase) (enzyme, murine | E. coli)
chain: QIHLKATKAGGDSPSWAKSHCPFMLSELQDRKSKIVQRAAPEVQEDVKTFKTDLLSTMDSTTRSHSFPSFQEPEQTEGAVPHLIQNNMTGSQAFGYDQFFRDKIMEKKQDHTYRVFKTVNRWANAYPFAQHFSEASMASKDVSVWCSNDYLGISRHPRVLQAIEETLKNHGAGAGGTRNISGTSKFHVELEQELAELHQKDSALLFSSCFVANDSTLFTLAKLLPGCEIYSDAGNHASMIQGIRNSGAAKFVFRHNDPGHLKKLLEKSDPKTPKIVAFETVHSMDGAICPLEELCDVAHQYGALTFVDEVHAVGLYGARGAGIGERDGIMHKLDIISGTLGKAFGCVGGYIASTRDLVDMVRSYAAGFIFTTSLPPMVLSGALESVRLLKGEEGQALRRAHQRNVKHMRQLLMDRGFPVIPCPSHIIPIRVGNAALNSKICDLLLSKHSIYVQAINYPTVPRGEELLRLAPSPHHSPQMMENFVEKLLLAWTEVGLPLQDVSVAACNFCHRPVHFELMSEWERSYFGNMGPQYVTTYAELMSWQEKINAALDARRAADALRRRYPVAQGAGRWLVADDRQYLNFSSNDYLGLSHHPQIIRAWQQGAEQFGIGSGGSGHVSGYSVVHQALEEELAEWLGYSRALLFISGFAANQAVIAAMMAKEDRIAADRLSHASLLEAASLSPSQLRRFAHNDVTHLARLLASPCPGQQMVVTEGVFSMDGDSAPLAEIQQVTQQHNGWLMVDDAHGTGVIGEQGRGSCWLQKVKPELLVVTFGKGFGVSGAAVLCSSTVADYLLQFARHLIYSTSMPPAQAQALRASLAVIRSDEGDARREKLAALITRFRAGVQDLPFTLADSCSAIQPLIVGDNSRALQLAEKLRQQGCWVTAIRPPTVPAGTARLRLTLTAAHEMQDIDRLLEVLHGNG
stoichiometry N (SEC): 2
